The list is not random: actives were taken first. Their share in the collection is about 5.8%.
T cruzi growth-1: T. cruzi intracellular proliferation inhibitors, primary screen, cell-based, beta-gal Tulahuen parasites, NIH3T3 host, luminescence; T. cruzi beta-gal in NIH3T3, GalScreen luminescence, 90 h; inhibition, % at 8.34 µM; 77,000 tested, 5.9% active; AID 624255, 2012;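 active = mean inhibition above about 93%, with at least 55% of replicates each passing it, limit read from the data, passing the limit was not always enough; inconclusive = only one of those two conditions holds; inactive = neither condition holds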
Pf Dd2 growth: P. falciparum Dd2 growth inhibitors, primary screen, SYBR Green fluorescence, single dose replicates. 72 h; stronger effect = lower value. activity change, % at 10 µM. 94,000 tested, 2.3% active; in the data active = activity change below about -80%; inconclusive = no clear call, values can overlap the other calls
GASC1 inh: inhibitors of GASC-1 (KDM4C) histone demethylase, primary screen, biochemical, single concentration HTS; Lysine-specific demethylase 4C (Homo sapiens), Q9H3R0; GST-KDM4C 2-372, H3K9me3 peptide, LANCE TR-FRET; inhibition, % at 12.5 µM; 96,000 tested, 0.15% active; AID 720574, 2013;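 active = mean replicate inhibition above about 25%, with at least 55% of replicates also reaching it, limit read from the data, passing the limit was not always enough; inconclusive = only one of those two conditions met; inactive = neither condition met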
Target sequence (Q9H3R0 2-372 limits assumed): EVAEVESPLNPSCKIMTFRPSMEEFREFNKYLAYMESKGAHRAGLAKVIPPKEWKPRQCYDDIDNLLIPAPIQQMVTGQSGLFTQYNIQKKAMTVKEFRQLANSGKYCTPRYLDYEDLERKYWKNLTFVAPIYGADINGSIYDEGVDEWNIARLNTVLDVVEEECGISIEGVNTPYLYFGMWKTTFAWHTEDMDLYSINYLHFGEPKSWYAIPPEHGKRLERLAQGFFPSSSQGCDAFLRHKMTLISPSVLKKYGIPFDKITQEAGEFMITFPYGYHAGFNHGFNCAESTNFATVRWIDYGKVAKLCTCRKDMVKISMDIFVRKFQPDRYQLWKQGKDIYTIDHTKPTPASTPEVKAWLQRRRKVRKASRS
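System: N-terminal GST-fused human GASC-1 (KDM4C) fragment, residues 2-372; amount: enzyme final amount 10 nM; incubation: reaction 30 min RT, detection step 1 h RT; medium: HEPES buffer, pH 7.5, plus ascorbate; technique: LANCE TR-FRET, Eu antibody, ULight-streptavidin, EDTA, ex 340 nm, em 618/671 nm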
IDH1 R132H inh: inhibitors of IDH1 R132H reductase, primary screen, biochemical, plate reader, single point; diaphorase/resazurin fluorescence, 60 min; inhibition, % at 10 µM; 70,000 tested, 0.18% active; AID 624101, 2012; in the data active = inhibition above about 34%; inconclusive = no clear call, values can overlap the other calls; inactive = below about 11%
Target sequence (O75874 whole entry R132H): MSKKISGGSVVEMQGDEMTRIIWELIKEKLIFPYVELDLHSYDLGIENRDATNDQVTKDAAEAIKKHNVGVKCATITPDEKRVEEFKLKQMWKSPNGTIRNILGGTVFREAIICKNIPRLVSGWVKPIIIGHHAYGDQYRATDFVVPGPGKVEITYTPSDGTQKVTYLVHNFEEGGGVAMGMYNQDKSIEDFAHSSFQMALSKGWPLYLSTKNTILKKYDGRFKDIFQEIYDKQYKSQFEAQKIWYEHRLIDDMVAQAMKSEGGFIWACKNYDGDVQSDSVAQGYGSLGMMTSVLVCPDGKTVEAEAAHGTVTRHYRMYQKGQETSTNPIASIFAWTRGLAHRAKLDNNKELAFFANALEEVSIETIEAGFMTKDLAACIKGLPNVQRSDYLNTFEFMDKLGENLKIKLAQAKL
T cruzi growth-2: T. cruzi intracellular proliferation inhibitors, confirmation, cell-based, NIH3T3 host, beta-gal parasite, luminescence, cherry-pick. shares compounds with T cruzi growth-1. T. cruzi beta-gal in NIH3T3, GalScreen luminescence, 90 h. inhibition, % at 8.35 µM. 5,600 tested, 72% active;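 active = mean replicate inhibition above about 95% and at least 55% of replicates individually reaching it, limit read from the data; inconclusive = only one of the two criteria is met; inactive = neither criterion is met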
T cruzi growth-3: inhibitors of intracellular T. cruzi replication, confirmation, NIH3T3 host cells, beta-gal parasites, cherry-pick, set 2; shares compounds with T cruzi growth-1; T. cruzi beta-gal in NIH3T3, GalScreen luminescence, 90 h; inhibition, % at 2.09 µM; 5,600 tested, 21% active; AID 651740, 2012;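 active = mean inhibition above about 95%, with at least 55% of replicates also reaching it, limit read from the data; inconclusive = meets just one of the two conditions; inactive = meets neither condition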
NIH3T3 tox: cytotoxicity in mouse NIH/3T3 fibroblasts, confirmation, cytotoxicity control for T. cruzi proliferation inhibitor project, cell-based, cherry-pick, single point. shares compounds with T cruzi growth-1. NIH/3T3 viability, CellTiter-Glo ATP luminescence, 90 h. cytotoxicity (signal decrease), % at 8.35 µM. 5,600 tested, 14% active. AID 651742, 2012;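 active = mean signal decrease across replicates above about 35% based on untreated-well scatter, with enough replicates individually passing, limit read from the data; inconclusive = no rule stated though some were filed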
3T3 cytotox 2: NIH/3T3 fibroblast cytotoxicity, confirmation, cytotoxicity control, cell-based, cherry-pick, single point, set 2. 5,600 tested, 56% active. AID 651744, 2012. NIH/3T3 viability, CellTiter-Glo ATP luminescence, 90 h. shares compounds with T cruzi growth-1. inhibition, % at 24.9 µM;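 active = mean loss of cell viability signal at or above a set limit, and enough replicates individually reaching it; inconclusive = meets only the mean limit or only the replicate share; inactive = meets neither condition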
Each line names hits and unclear results; the compound was inactive in the other large screens (follow-up assays come after a bar, where shown).

COc1ccc(NC(=O)Nc2ccc3c(c2)C(=O)N([C@@H](C)CO)C[C@H](C)[C@H](CN(C)C(=O)Nc2ccc(C(F)(F)F)cc2)OCCCC[C@H](C)O3)cc1	T cruzi growth-1 inconclusive | T cruzi growth-2 104 | T cruzi growth-3 112 | NIH3T3 tox inactive | 3T3 cytotox 2 inactive
C[C@H](CO)N1C[C@H](C)[C@H](CN(C)S(=O)(=O)c2ccc(Cl)cc2)Oc2ccc(NC(=O)CCCCCC(=O)Nc3ccccc3N)cc2C1=O	none (no result: T cruzi growth-1)
CC(C)C#Cc1ccc([C@H]2[C@@H](C#N)N(C(=O)C3CCC3)[C@@H]2CO)cc1	none (no result: IDH1 R132H inh)
OC[C@@H]1[C@H](c2ccc(-c3ccc(F)cc3)cc2)[C@@H]2CN(Cc3cccnc3)CCCCN12	T cruzi growth-1 123 (no result: IDH1 R132H inh) | T cruzi growth-2 106 | T cruzi growth-3 inactive | NIH3T3 tox inactive | 3T3 cytotox 2 95
O=C1C(=O)N(Cc2ccco2)C(c2cccnc2)C1C(=O)c1cc2ccccc2o1 (stereo not given)	none (no result: T cruzi growth-1, Pf Dd2 growth, GASC1 inh)
COc1ccccc1C#Cc1ccc2c(c1)O[C@H](CN(C)Cc1ccccc1)[C@H](C)CN([C@H](C)CO)S2(=O)=O	T cruzi growth-1 121 | T cruzi growth-2 104 | T cruzi growth-3 inactive | NIH3T3 tox inactive | 3T3 cytotox 2 inactive
C[C@@H]1CCCCO[C@H](CN(C)Cc2ccccc2)[C@@H](C)CN([C@@H](C)CO)C(=O)c2cc(NC(=O)c3ccccc3)ccc2O1	none
CC(C)CC#Cc1ccc2c(c1)O[C@@H](CN(C)Cc1ccccc1F)[C@H](C)CN([C@@H](C)CO)S2(=O)=O	none
C[C@@H]1CN([C@@H](C)CO)C(=O)c2cc(NC(=O)c3ccccc3)ccc2O[C@@H](C)CCCCO[C@H]1CN(C)Cc1ccncc1	T cruzi growth-1 101 (no result: IDH1 R132H inh) | T cruzi growth-2 109 | T cruzi growth-3 inactive | NIH3T3 tox inactive | 3T3 cytotox 2 inactive
N#Cc1c(C(F)(F)F)cc(-c2ccco2)nc1SCC(=O)Nc1cccc(C(F)(F)F)c1	none (no result: T cruzi growth-1, Pf Dd2 growth, GASC1 inh)
CC(C)C#Cc1ccc([C@@H]2[C@@H](C#N)N(C(=O)C3CC3)[C@H]2CO)cc1	none (no result: IDH1 R132H inh)
CCCN(C)C[C@H]1OCCCC[C@H](C)Oc2ccc(NC(=O)C3CCCCC3)cc2C(=O)N([C@H](C)CO)C[C@H]1C	T cruzi growth-1 108 | T cruzi growth-2 99 | T cruzi growth-3 inactive | NIH3T3 tox inactive | 3T3 cytotox 2 inactive
C[C@H](CO)N1C[C@H](C)[C@H](CN(C)C(=O)NC2CCCCC2)Oc2cc(C#Cc3ccc(F)cc3)ccc2S1(=O)=O	none
C[C@H]1CN([C@@H](C)CO)S(=O)(=O)c2ccc(C#CC3CC3)cc2O[C@@H]1CN(C)Cc1ccccc1	T cruzi growth-1 111 | T cruzi growth-2 100 | T cruzi growth-3 inactive | NIH3T3 tox inactive | 3T3 cytotox 2 105
C[C@@H]1CN([C@@H](C)CO)C(=O)c2cc(NC(=O)Nc3ccc(C(F)(F)F)cc3)ccc2O[C@@H](C)CCCCO[C@H]1CN(C)Cc1ccc2c(c1)OCO2	T cruzi growth-1 inconclusive (no result: IDH1 R132H inh) | T cruzi growth-2 100 | T cruzi growth-3 112 | NIH3T3 tox inactive | 3T3 cytotox 2 105
COc1ccc(C#Cc2ccc3c(c2)O[C@H](CN(C)C(=O)NC2CCCCC2)[C@@H](C)CN([C@H](C)CO)S3(=O)=O)cc1	T cruzi growth-1 inconclusive | T cruzi growth-2 106 | T cruzi growth-3 inactive | NIH3T3 tox inactive | 3T3 cytotox 2 33
C[C@@H]1CN([C@@H](C)CO)C(=O)CCCn2cc(nn2)CO[C@H]1CN(C)C(=O)c1ccc(N2CCN(C)CC2)cc1	T cruzi growth-1 inconclusive | T cruzi growth-2 inactive | T cruzi growth-3 inactive | NIH3T3 tox inactive | 3T3 cytotox 2 inactive
Cc1cc2nc(-c3ccc(C)c(NC(=O)COc4ccc([N+](=O)[O-])cc4)c3)oc2cc1C	none (no result: T cruzi growth-1, Pf Dd2 growth, GASC1 inh)
COCC(=O)N1CCCCN2[C@@H](CO)[C@H](c3ccc(-c4ccc(OC)cc4)cc3)[C@@H]2C1	T cruzi growth-1 104 (no result: IDH1 R132H inh) | T cruzi growth-2 inactive | T cruzi growth-3 inactive | NIH3T3 tox inactive | 3T3 cytotox 2 inactive
COCC(=O)N1[C@H](C#N)[C@H](c2ccc(C#CCC3CCCC3)cc2)[C@H]1CO	none (no result: IDH1 R132H inh)
Cc1ccc(C(C)C)c(OCCSc2nc3ncnc(N)c3[nH]2)c1	none (no result: T cruzi growth-1, Pf Dd2 growth, GASC1 inh)
COc1ccc(NC(=O)N(C)C[C@H]2Oc3cc(C#CCC(C)C)ccc3S(=O)(=O)N([C@H](C)CO)C[C@@H]2C)cc1	none
C[C@H]1CCCCO[C@H](CN(C)C(=O)Nc2ccccc2)[C@@H](C)CN([C@@H](C)CO)C(=O)c2cc(NS(=O)(=O)c3ccc(Cl)cc3)ccc2O1	T cruzi growth-1 inconclusive, Pf Dd2 growth -84 (no result: IDH1 R132H inh) | T cruzi growth-2 103 | T cruzi growth-3 inactive | NIH3T3 tox inactive | 3T3 cytotox 2 inactive
C[C@H]1CN([C@@H](C)CO)C(=O)c2cc(/C=C/c3ccccc3)cnc2O[C@@H]1CN(C)S(=O)(=O)c1ccc(F)cc1	T cruzi growth-1 83 | T cruzi growth-2 100 | T cruzi growth-3 inactive | NIH3T3 tox inactive | 3T3 cytotox 2 inactive
N#Cc1ccc(-c2ccc([C@H]3[C@@H](CO)N4CCCCN(S(=O)(=O)c5ccccc5)C[C@H]34)cc2)cc1	T cruzi growth-1 116.5 (no result: IDH1 R132H inh) | T cruzi growth-2 113.1 | T cruzi growth-3 inactive | NIH3T3 tox inactive | 3T3 cytotox 2 71.3
COc1ccc(C#Cc2cnc3c(c2)C(=O)N([C@H](C)CO)C[C@@H](C)[C@@H](CN(C)C(=O)Nc2cccc(OC)c2)O3)cc1	T cruzi growth-1 inconclusive | T cruzi growth-2 109.8 | T cruzi growth-3 inactive | NIH3T3 tox inactive | 3T3 cytotox 2 inactive
N#C[C@H]1[C@H](c2ccc(C#Cc3cccc(F)c3)cc2)[C@H](CO)N1C(=O)C1CCCC1	T cruzi growth-1 105 (no result: IDH1 R132H inh) | T cruzi growth-2 102 | T cruzi growth-3 inactive | NIH3T3 tox inactive | 3T3 cytotox 2 95
COc1ccccc1S(=O)(=O)N(C)C[C@H]1Oc2cc(C#CCC(C)C)ccc2S(=O)(=O)N([C@@H](C)CO)C[C@@H]1C	T cruzi growth-1 inconclusive | T cruzi growth-2 inconclusive | T cruzi growth-3 113.7 | NIH3T3 tox inactive | 3T3 cytotox 2 98.5
CCCCCC1C(=O)O/C(=C\C(=O)O)C1=O (stereo not given)	none (no result: T cruzi growth-1, Pf Dd2 growth, GASC1 inh)
O=C(CN1CCOCC1)N1CCCCN2[C@@H](CO)[C@@H](c3ccc(C#Cc4ccccc4)cc3)[C@@H]2C1	T cruzi growth-1 98 (no result: IDH1 R132H inh) | T cruzi growth-2 inactive | T cruzi growth-3 inactive | NIH3T3 tox inactive | 3T3 cytotox 2 103
C[C@@H]1CN([C@@H](C)CO)S(=O)(=O)c2ccc(C#CC3CC3)cc2O[C@@H]1CN(C)Cc1ccccc1	none
C[C@@H]1CN([C@H](C)CO)C(=O)c2cc(NC(=O)C3CCCCC3)ccc2O[C@@H](C)CCCCO[C@@H]1CN(C)Cc1ccc(C(F)(F)F)cc1	T cruzi growth-1 inconclusive (no result: IDH1 R132H inh) | T cruzi growth-2 inactive | T cruzi growth-3 113.3 | NIH3T3 tox inactive | 3T3 cytotox 2 inactive
COc1ccc(S(=O)(=O)Nc2ccc3c(c2)C(=O)N([C@H](C)CO)C[C@H](C)[C@@H](CN(C)C(=O)Nc2ccc(C(F)(F)F)cc2)OCCCC[C@@H](C)O3)cc1	T cruzi growth-1 108 | T cruzi growth-2 99 | T cruzi growth-3 inactive | NIH3T3 tox inactive | 3T3 cytotox 2 inactive
